The values below come from BindingDB's records for doi:10.1021/jm060253o (University of Bologna, 2006).

A short description of data set [1]: Antiproliferative activity against MDR human HL60R cell line.
Data set [2] deals with Breakpoint cluster region protein/Tyrosine-protein kinase ABL1 (Homo sapiens, UniProt P00519+P11274). Put plainly: Antiproliferative activity against human K562 cell line expressing Bcr-Abl. Put shortly:
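Cell growth inhibition measured by counting cells with an automatic cell counter in sensitive HL60, MDR HL60R and Bcr-Abl-expressing K562 cells. IC50 is the concentration inhibiting 50% of cell growth.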

Breakpoint cluster region protein/Tyrosine-protein kinase ABL1, sequence (P00519 whole entry): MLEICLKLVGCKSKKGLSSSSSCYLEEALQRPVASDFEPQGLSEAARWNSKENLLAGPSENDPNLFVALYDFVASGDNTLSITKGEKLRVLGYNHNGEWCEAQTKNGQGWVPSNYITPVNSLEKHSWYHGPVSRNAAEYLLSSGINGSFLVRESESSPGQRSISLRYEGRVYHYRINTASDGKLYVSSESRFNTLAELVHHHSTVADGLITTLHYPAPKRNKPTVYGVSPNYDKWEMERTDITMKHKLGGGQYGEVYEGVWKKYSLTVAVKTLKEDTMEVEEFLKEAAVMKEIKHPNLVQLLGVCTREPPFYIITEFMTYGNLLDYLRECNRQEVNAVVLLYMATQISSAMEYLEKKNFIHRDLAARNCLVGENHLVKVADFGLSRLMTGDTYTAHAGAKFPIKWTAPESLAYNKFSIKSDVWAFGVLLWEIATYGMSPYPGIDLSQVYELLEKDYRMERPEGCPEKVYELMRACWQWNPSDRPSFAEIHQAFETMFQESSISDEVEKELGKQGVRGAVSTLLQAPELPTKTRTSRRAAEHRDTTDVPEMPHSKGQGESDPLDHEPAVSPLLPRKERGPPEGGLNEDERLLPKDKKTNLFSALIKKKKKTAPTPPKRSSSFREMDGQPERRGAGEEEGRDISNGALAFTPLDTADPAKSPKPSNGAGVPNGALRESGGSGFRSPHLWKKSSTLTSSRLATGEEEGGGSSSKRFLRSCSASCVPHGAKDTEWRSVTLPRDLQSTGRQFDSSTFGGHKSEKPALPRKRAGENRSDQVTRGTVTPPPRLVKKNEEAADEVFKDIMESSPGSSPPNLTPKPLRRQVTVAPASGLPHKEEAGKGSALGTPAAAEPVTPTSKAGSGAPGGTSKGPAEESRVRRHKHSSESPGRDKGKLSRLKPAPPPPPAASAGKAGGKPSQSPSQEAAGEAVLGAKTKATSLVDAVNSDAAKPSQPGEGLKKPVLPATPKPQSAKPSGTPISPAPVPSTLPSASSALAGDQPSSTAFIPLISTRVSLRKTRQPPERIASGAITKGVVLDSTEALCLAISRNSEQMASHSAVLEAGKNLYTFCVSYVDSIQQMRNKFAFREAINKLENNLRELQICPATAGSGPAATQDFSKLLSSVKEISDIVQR
Breakpoint cluster region protein/Tyrosine-protein kinase ABL1, sequence (P11274 whole entry): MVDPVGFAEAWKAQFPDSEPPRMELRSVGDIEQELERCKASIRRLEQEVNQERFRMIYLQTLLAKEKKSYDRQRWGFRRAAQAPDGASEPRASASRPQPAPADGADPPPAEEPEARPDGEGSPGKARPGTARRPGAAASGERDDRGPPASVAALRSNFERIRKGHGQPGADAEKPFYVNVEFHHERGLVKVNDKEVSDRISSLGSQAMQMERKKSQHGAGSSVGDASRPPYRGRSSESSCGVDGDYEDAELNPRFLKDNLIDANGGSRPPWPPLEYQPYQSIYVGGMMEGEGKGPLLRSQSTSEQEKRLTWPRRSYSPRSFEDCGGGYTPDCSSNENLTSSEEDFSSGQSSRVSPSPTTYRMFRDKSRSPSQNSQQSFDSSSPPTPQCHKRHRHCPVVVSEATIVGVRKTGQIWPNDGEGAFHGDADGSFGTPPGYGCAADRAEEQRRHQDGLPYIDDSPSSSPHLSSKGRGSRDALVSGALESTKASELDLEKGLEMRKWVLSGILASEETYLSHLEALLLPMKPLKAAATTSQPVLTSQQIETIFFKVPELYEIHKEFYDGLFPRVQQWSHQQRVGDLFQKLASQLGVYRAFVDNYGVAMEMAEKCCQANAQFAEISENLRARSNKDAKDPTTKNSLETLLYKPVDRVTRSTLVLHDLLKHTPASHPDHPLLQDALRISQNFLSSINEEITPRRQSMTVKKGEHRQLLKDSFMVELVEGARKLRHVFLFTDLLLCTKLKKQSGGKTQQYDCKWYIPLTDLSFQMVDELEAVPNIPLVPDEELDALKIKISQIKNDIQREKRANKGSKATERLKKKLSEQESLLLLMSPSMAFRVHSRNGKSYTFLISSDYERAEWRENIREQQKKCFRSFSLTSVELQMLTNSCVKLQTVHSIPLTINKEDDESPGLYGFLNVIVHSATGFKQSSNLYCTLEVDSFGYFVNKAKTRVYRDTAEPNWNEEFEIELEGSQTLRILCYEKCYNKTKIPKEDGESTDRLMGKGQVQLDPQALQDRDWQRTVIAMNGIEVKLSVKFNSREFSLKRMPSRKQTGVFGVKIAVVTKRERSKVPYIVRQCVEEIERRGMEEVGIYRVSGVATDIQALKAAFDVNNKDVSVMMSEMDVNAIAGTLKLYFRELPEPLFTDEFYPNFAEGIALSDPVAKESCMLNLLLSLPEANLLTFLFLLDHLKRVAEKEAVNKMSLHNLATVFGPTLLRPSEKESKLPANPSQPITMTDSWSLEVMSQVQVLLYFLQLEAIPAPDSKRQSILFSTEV

Turning to `COc1ccc(-c2cccc(-c3cc(OC)cc(OC)c3)c2)cc1` [4,3'',5''-trimethoxy-[1,1';3',1'']-terphenyl], the IC50 was 80 µM in data set [1] and 10 µM in data set [2].

Molecule `Oc1cc(O)cc(-c2ccc3cc(O)ccc3c2)c1` [5-(6-hydroxy-naphtalen-2-yl)-benzene-1,3-diol] registered an IC50 in data set [2] of 20 µM.

As to `COc1cc(/C=C/c2cc(OC)c(O)c(OC)c2)cc(OC)c1` [4-[(E)-2-(3,5-dimethoxy-phenyl)-vinyl]-2,6-dimethoxy-phenol], the IC50 in data set [1] is over 100 µM; in data set [2], 23 µM.

In data set [2], `COc1cc(/C=C/c2cccc(OC)c2O)cc(OC)c1` [2-[(E)-2-(3,5-dimethoxyphenyl)vinyl]-6-methoxyphenol] yielded a 50% inhibitory concentration (IC50) of 8 µM.

`COc1cc(/C=C/c2ccccc2O)cc(OC)c1` [2-[(E)-2-(3,5-dimethoxy-phenyl)-vinyl]-phenol]: the IC50 in data set [1] was 68 µM; in data set [2], 24 µM.

In the case of `COc1cc(OC)cc(-c2ccc3cc(OC)ccc3c2)c1` [2-(3,5-Dimethoxy-phenyl)-6-methoxy-naphthalene], the IC50 in data set [1] and in data set [2] was over 100 µM in each case.

Turning to `COc1cc(/C=C/c2cc(C(C)(C)C)c(O)c(C(C)(C)C)c2)cc(OC)c1` [2,6-di-tert-butyl-4-[(E)-2-(3,5-dimethoxy-phenyl)-vinyl]-phenol], the IC50 in data set [2] is over 100 µM.

Regarding `Oc1ccc(-c2cccc(-c3cc(O)cc(O)c3)c2)cc1` [[1,1';3',1'']-terphenyl-4,3'',5''-triol], the values for the IC50 in data set [1] and in data set [2] were 58 µM and 20 µM, respectively.

For `COc1cc(OC)cc(-c2ccc3cc(O)ccc3c2)c1` [6-(3,5-dimethoxy-phenyl)-naphthalen-2-ol], the IC50 in data set [1] came to 16 µM; in data set [2], 42 µM.

Regarding `Oc1ccc(-c2ccccc2-c2cc(O)cc(O)c2)cc1` [[1,1';2',1'']-terphenyl-4,3'',5''-triol], the IC50 came to 12 µM in data set [1] and 8 µM in data set [2].

Take `COc1ccc(-c2ccc(-c3cc(OC)cc(OC)c3)cc2)cc1` [4,3'',5''-trimethoxy-[1,1';4',1'']-terphenyl]: the IC50 in data set [1] and in data set [2] was over 100 µM each time.

As to `Oc1ccc(/C=C/c2cc(O)cc(O)c2)cc1` [5-[(E)-2-(4-hydroxyphenyl)ethenyl]benzene-1,3-diol], the values for the IC50 in data set [1] and in data set [2] were 60 µM and 28 µM, respectively.

Turning to `COc1cc(/C=C/c2ccc(O)cc2)cc(OC)c1` [4-[2-(3,5-Dimethoxy-phenyl)-vinyl]-phenol], the results for the IC50 in data set [1] and in data set [2] were 42 µM and 10 µM, respectively.

Take `COc1cc(/C=C/c2cccc(O)c2)cc(OC)c1` [3-[(E)-2-(3,5-Dimethoxy-phenyl)-vinyl]-phenol]: the 50% inhibitory concentration (IC50) in data set [1] is over 100 µM; in data set [2], 26 µM.

`COc1cc(OC)cc(-c2ccccc2-c2ccc(O)cc2)c1` [3'',5''-dimethoxy-[1,1';2',1'']-terphenyl-4-ol]: the half-inhibitory concentration (IC50) in data set [1] is 28 µM; in data set [2], 14 µM.

For the molecule `COc1ccc(/C=C/c2cc(OC)cc(OC)c2)cc1`, the IC50 in data set [2] was determined as 10 µM.

Regarding `COc1cc(OC)cc(-c2ccc(-c3ccc(O)cc3)cc2)c1` [3'',5''-dimethoxy-[1,1';4,1'']-terphenyl-4-ol], the IC50 turned out to be 23 µM in data set [1] and 35 µM in data set [2].

In data set [2], `COc1cc(/C=C/c2cc(Cl)ccc2O)cc(OC)c1` [4-chloro-2-[(E)-2-(3,5-dimethoxy-phenyl)-vinyl]-phenol] had an IC50 of 16 µM.

For `COc1cc(OC)cc(-c2cccc(-c3ccc(O)cc3)c2)c1` [3'',5''-dimethoxy-[1,1';3',1'']-terphenyl-4-ol], the IC50 in data set [1] is 20 µM; in data set [2] it was 14 µM.

`Oc1ccc(-c2ccc(-c3cc(O)cc(O)c3)cc2)cc1` [[1,1';4',1'']-terphenyl-4,3'',5''-triol]: the IC50 came out at 23 µM in data set [1] and 20 µM in data set [2].

As to `COc1ccc(-c2ccccc2-c2cc(OC)cc(OC)c2)cc1` [4,3'',5''-trimethoxy-[1,1';2',1'']-terphenyl], the IC50 in data set [2] stood at 6 µM.

Broadly, the IC50 is the concentration that gives 50% inhibition. Higher therefore signals weaker potency.
